The subject of the data set is MS2 coat protein. The experiment in a line: apparent Kd, MS2 coat protein; higher = weaker binding; RNA-MaP array; FMN 200 µM where present. The procedure, abridged:
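Apparent Kd: the median of filtered binding-curve fits from single clusters. Designs were transcribed on Illumina sequencing-chip clusters by stalled E. coli RNA polymerase and titrated with SNAP-549-labelled MS2 coat protein from 0.7 or 1.5 nM, doubling to 3 µM, in 100 mM Tris-HCl pH 7.5, 80 mM KCl, 4 mM MgCl2, BSA, DTT, yeast tRNA and Tween-20. Each series ran without and then with constant ligand, and green signal was normalised to red-channel RNA signal and control-cluster median Fmax.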

Setting [1] is: designed as: OFF switch for flavin mononucleotide, no ligand.
Where [2] appears, read: ligand present: flavin mononucleotide, designed as: OFF switch for flavin mononucleotide.
The mark [3] stands for this setting: designed as: ON switch for flavin mononucleotide, no ligand.
Where [4] appears, read: ligand present: flavin mononucleotide, designed as: ON switch for flavin mononucleotide.

As to “AUUUCGUCAGGAUAUCCUAGUAAUUGUUUCAUAUUUACGAUGGAGAAGGGACAUGAGGAUCACCCAUGUUGGUC”, the “apparent Kd” value runs as follows: under setting [1], 55.8 nM; under setting [2], 169 nM.
With “AGCUAGUCAGGAUAUACGCAAACGAACGAAGCAGUGAAGGGACAUGAGGAUCACCCAUGUAGAAGGGACUAGCA”, the “apparent Kd” value runs as follows: under setting [1], 24.5 nM; under setting [2], 140 nM.
In the case of “UGAAAUCAUGUAGGAUAUGCAUGGCGAAGCUACGCAGAAGGACAUGAGGAUCACCCAUGUUCUAGCUACCGAGUUCGGUGGCAA”, the “apparent Kd” value under setting [1] came out at 21.3 nM and the “apparent Kd” value under setting [2] is 127 nM.
Taken in the same sequence, the figures for “AUGCGGUCAGGAUAUGCAUGGCGGGACUUGCGUCGUGGCGUGGAGAAGGGACAUGAGGAUCACCCAUGUGGAGU” were 79 nM and 45.2 nM.
For “GGCUGCGAUGUGAAGGAUAUCCGCGUCUGGACAUGAGGAUCACCCAUGUAUGCUUGGAUCAUGCCGGAGAAGGUCACGAAUGAUU”, the “apparent Kd” value worked out at 38 nM under setting [3] and 16.6 nM under setting [4].
As to “GCGUUAGUAUCACAUGUAUUACAUGAGGAUCACCCAUGUUACUAGGAUAUGUAUUAGAAUUAUCAACAGAAGGAGUAAUAACGC”, the “apparent Kd” value stood at 12.6 nM under setting [1] and 20.3 nM under setting [2].
Taken in the same sequence, the figures for “CUCAAGUGAGGAUAUAUACUUCCAUCAUUUGAGAUAGAAGUAUAGAAGGCACAUGAGGAUCACCCAUGUAUAAC” were 136 nM and 39.7 nM.
On to “GCGAUUUUUAGAUUUUAAUAAUUUACAGAAGGUGAUAUACUUACAUGAGGAUCACCCAUGUUAUUCAAGGAUAUGUAGAUACUC”, for which the “apparent Kd” value is 308 nM under setting [3] and 31 nM under setting [4].
On to “AAAUUGUGAGGAUAUUCGAUGUACUCGGAGACGAGUAUAUCGGAGAAGGCACAUGAGGAUCACCCAUGUUCCUU”, for which the “apparent Kd” value under setting [1] stood at 17.6 nM and the “apparent Kd” value under setting [2] amounted to 92.6 nM.
Take “GGCUAACGGGCUAACAUGAGGAUCACCCAUGUGGACUCAUGGUAGGAUAUGCUGUACAAAGUACAGCAGAAGGGCCGGUGAGCC”: the “apparent Kd” value by setting is: under setting [3], 128 nM; under setting [4], 978 nM.
As for “CCUCCGUAUGAGGAUAUCGUCCAGGAAACUGGACGAGAAGGCAUGACAUGAGGAUCACCCAUGUUAAAGUGAUG”, the “apparent Kd” value reads like this: under setting [1], 21.4 nM; under setting [2], 58.4 nM.
On to “UAAUAAUAGUGAGGAUAUAGUUAUUAUAAUAUACUAGAAGGUACACAUGAGGAUCACCCAUGUUUUAUAAUUUGUAAUUUAAAU”, for which the “apparent Kd” value is, setting by setting: under setting [1], 23.2 nM; under setting [2], 20.5 nM.
With “UGGUGCGAGCUAUCGCAUGACUGGGAGGAUAUGACAUGAGGAUCACCCAUGUGGGAUCUAAAUUGUCAGAAGGCUCGAUCUGGG”, the “apparent Kd” value is 346 nM under setting [1] and 102 nM under setting [2].
Take “CAGCAAAAGUAGAAGGCAGUACUGAUUCAGUACUGAGGAUAUACAUGAGGAUCACCCAUGUAAUAUAGCUGAAUAAUAUAUUAU”: the “apparent Kd” value by setting is: under setting [1], 6.17 nM; under setting [2], 7.56 nM.
The like results for “UAUAUAUAGUAAGGAUAUGUAUUAAUUUUAUCAACAGAAGGUACUGACAUGAGGAUCACCCAUGUUUUAGUGUGGGCAUGUAGA” were, in that order, 84 nM and 109 nM.
Turning to “UUUGUUUAUGUGAGGAUAUACUGUUUGUUUUGUUUGUAGAAGGUACAUGAGGAUCACCCAUGUUUUGUAUUUAU”, the “apparent Kd” value was 21.5 nM under setting [1] and 18.8 nM under setting [2].
For the sequence “AACCACGUUAGAUUAAGCGUGACAUGAGGAUCACCCAUGUGUCAGGAUAUACAUGGGCGGGCCCAGUAGAAGGGACUUAAUAGC”, the “apparent Kd” value under setting [3] came to 146 nM and the “apparent Kd” value under setting [4] worked out at 91 nM.
As for “CUGAGGUCAGGAUAUGCAUGGCGGGACUUGCGUCGUGGCGUGGAGAAGGGACAUGAGGAUCACCCAUGUGGAGG”, the “apparent Kd” value under setting [1] amounted to 117 nM and the “apparent Kd” value under setting [2] was 99.8 nM.
Take “AACCUAUUACAGAAGGCCAGCUACAUGAGGAUCACCCAUGUCGAGUCAUGGAGGAUAUGUAGUAAUUUGCACGCGGACGAGUAC”: the “apparent Kd” value reads like this: under setting [3], 52.6 nM; under setting [4], 5.82 nM.
Consider “AAAAAACAUGAGGAUCACCCAUGUAAGGAUAUCGUGCAGAAAAAAAAAAAAAACUGCACGAGAAGGUACUUGGA”, for which the “apparent Kd” value reads like this: under setting [1], 81 nM; under setting [2], 143 nM.
Regarding “GUGCCUUAUGAGAAGGCGAUCAUGAAACAUGAUCGAGGAUAUCAUGAAAACAUGAGGAUCACCCAUGUAUGGGUAUUAUGGUAC”, the “apparent Kd” value amounted to 107 nM under setting [3] and 27.8 nM under setting [4].
In the case of “GGGCCGAAAGGCCCGCGGGCCCGGCAGGAUAUACAUGAGGAUCACCCAUGUCCGGCGAAAGCCGGGUAGAAGGGCCGGGCCCGC”, the “apparent Kd” value was determined as 4.98 nM under setting [1] and 5.29 nM under setting [2].
Taken in the same sequence, the figures for “AAGAAGUCAGGAUAUGCAUGGCGGGACUUGCGUCGUGGCGUGCAGAAGGGACAUGAGGAUCACCCAUGUGGAGA” were 124 nM and 249 nM.
As for “UCGGCGCGAGGAUAUGCGGUUCCUCCCUAGGGCCGGAGCGUACAUGAGGAUCACCCAUGUAGAAGGCGCGCCGC”, the “apparent Kd” value reads like this: under setting [1], 12.3 nM; under setting [2], 15 nM.
The like results for “GGUCCAUCUGUUAGGAUAUGCUUUGGGCUUCCGCAGUAGAAGGAACAUGAGGAUCACCCAUGUCCGAUGCCGUA” were, in that order, 20.4 nM and 25.4 nM.
For the sequence “AGUAGAUCAGGAUAUACGUGAAAGGUCAAAGUGUCCAAUAUACAUGAGGAUCACCCAUGUAGAAGGGAUCUACA”, the “apparent Kd” value is, setting by setting: under setting [1], 24.8 nM; under setting [2], 111 nM.
With “AUUAUUGGCUAAGGAUAUGGAUACAUGAGGAUCACCCAUGUAUAAUUUGUGAUCAUAUAAAUGAUCCAGAAGGUAGCUGUUUAU”, the “apparent Kd” value under setting [1] stood at 81.6 nM and the “apparent Kd” value under setting [2] was 220 nM.
The like results for “AAAUACAGAGGAUAUGUACGAAUUGACAUGAGGAUCACCCAUGUGACUUCGUGCACUUUGACAGAAGGCUGGGAAU” were, in that order, 16.8 nM and 32.7 nM.
In the case of “GCUGGAAAAGGAUAUACAUAACGUGCGUCAGCACGAGGCCUACAUGAGGAUCACCCAUGUAGAAGGUUUCCAGC”, the “apparent Kd” value was 17.1 nM under setting [1] and 25.9 nM under setting [2].
The like results for “UACGAGUCAGGAUAUUGGGCAAUAGCAUUACGGAACGAUCACAAGAAGGGACAUGAGGAUCACCCAUGUUAUAU” were, in that order, 23.8 nM and 21.7 nM.
Take “UUAGCAUACCGAGGAUAUUCAUAUAAUAAAUAAACAUGAGGAUCACCCAUGUGGCGAAAGCCUAGGGAGAAGGCGGAAUGCUAG”: the “apparent Kd” value stood at 171 nM under setting [3] and 27.2 nM under setting [4].
As to “CUCGUCUGGAAACGGAGCGGCCAACAUGAGGAUCACCCAUGUGAGGAUAUGCCUACUAAAAGUAGGCAGAAGGCGCACUUGGCA”, the “apparent Kd” value runs as follows: under setting [1], 23.6 nM; under setting [2], 34.1 nM.
The like results for “UACCGCCGCACGGACGCGUUGAGUCAGGAUAUACAUGAGGAUCACCCAUGUGAAGGCCGGCUCAUGUAGAAGGGACAAGCGUUG” were, in that order, 6.2 nM and 7.14 nM.
In the case of “AAUAAACUCACAGGAUAUAGCAUCGUCGUUGCGAACUUAGCGACGACGAUGCUAGAAGGGUGUAUACAUGAGGAUCACCCAUGU”, the “apparent Kd” value was determined as 23 nM under setting [3] and 11.2 nM under setting [4].
The like results for “CGAGACCUCACAGGAUAUGCUGGACUUUGUCCAGCAGAAGGGUGAAAACAUGAGGAUCACCCAUGUAUGGUCUCCAAAUUUAAA” were, in that order, 182 nM and 13.6 nM.
On to “AAACAGCGAGAUAAUAAUGAUUACAUGAGGAUCACCCAUGUAUAGGAUAUCGUCAGGAAUACUGACGAGAAGGAUACAACGCUG”, for which the “apparent Kd” value reads like this: under setting [1], 16 nM; under setting [2], 26.5 nM.
The like results for “UCUCGGUGUUCAGGAUAUGCAUCAAGGUUGUACGCAGAAGGGAACAUGAGGAUCACCCAUGUGUCCGAGCUGGGACGAGGGACG” were, in that order, 37.9 nM and 188 nM.
As for “UUUUAACAUGAGGAUCACCCAUGUGAGGAUAUCGAAAUUUAUAUUAAUAUUAUUUAUACGAGAAGGCACAUUUU”, the “apparent Kd” value under setting [1] amounted to 63.2 nM and the “apparent Kd” value under setting [2] worked out at 73.4 nM.
Taken in the same sequence, the figures for “GGCGGUCGGGAGGAUAUUCGGGCUGUUUGGCUUGGAGAAGGCUCGACAUGAGGAUCACCCAUGUUGGUGUUCUU” were 387 nM and 40.8 nM.
Taken in the same sequence, the figures for “UAAAAGACUAGCUGGUAUCUCCACAUGAGGAUCACCCAUGUCUAGGAUAUGAGCAGCAAAGCUGCUUAGAAGGAGACGCUAGUC” were 7.67 nM and 8.83 nM.
Taken in the same sequence, the figures for “AAAAACAUAGGAUAUACAUGAGGAUCACCCAUGUUAAAAUAAAGAAAGGGAGAAAUAAGUAGAAGGAUGAAAAA” were 37.7 nM and 40.2 nM.
For the sequence “UAUGUAUUCGUAGGAUAUCCGUUAAAACCAUGUGGAGAAGGACGAACAUGAGGAUCACCCAUGUAUCAUGGUGUAGACAAUUUU”, the “apparent Kd” value is, setting by setting: under setting [1], 55.5 nM; under setting [2], 321 nM.
Consider “CGCACUGUACAUGAGGAUCACCCAUGUUAAUAUGAGGUAGUCAGAAGGCAUUGUUUGAGAUAUUAUGAGGAUAUGAUUAGUGCG”, for which the “apparent Kd” value under setting [3] is 110 nM and the “apparent Kd” value under setting [4] amounted to 28.9 nM.
Taken in the same sequence, the figures for “CUGGUUGUCGUAGGAUAUGUAGGAUAUUCCUACAUGAGGAUCACCCAUGUUCGCAUGGAAGAAAGACAGAAGGACGAUGACCAG” were 816 nM and 50.2 nM.
Turning to “UUUGUUUGCGGAGGAUAUAUAAGUGGAUCACCCAUAGAAGGCCGACAUGAGGAUCACCCAUGUUAGACAUGAGGAUCACCCAUG”, the “apparent Kd” value runs as follows: under setting [1], 102 nM; under setting [2], 140 nM.
“UUGGACGUCGUAGGAUAUGUAGGAUAUUCCUACAUGAGGAUCACCCAUGUUGACAUGGGAGAAGGACAGAAGGACGAUGUCCAU”: the “apparent Kd” value by setting is: under setting [3], 52.4 nM; under setting [4], 176 nM.
Regarding “GAUUAACAUGAGGAUCACCCAUGUGAGGAUAUGAACUUGCCCACUUUCCCUUUAGAGUUUAGAAGGCGCAUUCU”, the “apparent Kd” value amounted to 29.8 nM under setting [1] and 30.6 nM under setting [2].
“CCCACGAAAGUCGAACGAUGUAGCAGAAGGACAUGAGGAUCACCCAUGUCAGCUGUAACAGCCAUGUAGGAUAUGCUACAUCCC”: the “apparent Kd” value under setting [1] came to 5.24 nM and the “apparent Kd” value under setting [2] came out at 6.88 nM.

By apparent Kd is commonly meant the concentration giving half-maximal binding under the conditions of the assay.

Source of the values: the EternaBench riboswitch data.
